Usually MIC stands for the smallest concentration in the dilution series that meets the test's criterion for growth inhibition. A higher MIC goes with a need for much substance.

SMILES strings stand for the structures. Converted amounts (≈) assume the structure as drawn.

11 compounds from ChEMBL document CHEMBL3352380, “Development of benzo[d]oxazol-2(3H)-ones derivatives as novel inhibitors of Mycobacterium tuberculosis InhA” (Bioorg Med Chem, 2014) can be followed below.

The assay concerns Mycobacterium tuberculosis. In words: Antimicrobial activity against extensively drug-resistant Mycobacterium tuberculosis XDR-TB after 28 days by two-fold agar dilution method. In kind it is functional. The following applies: 672 h. The method in brief:
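Two-fold serial dilutions in Middlebrook 7H11 agar with OADC supplement, final 50 to 0.78 µg/mL. Inoculum from fresh 7H11/OADC slants, adjusted to 1 mg/mL wet weight in 0.05% Tween 80 saline and diluted 10^-2 (~10^7 cfu/mL), spotted onto drug-containing agar tubes. Incubated at 37 °C; MIC is the lowest concentration inhibiting growth, read at 28 days.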
For orientation: In agar dilution the substance is mixed into plates at graded concentrations.
In the case of `O=C(Cn1c(=O)oc2cc([N+](=O)[O-])ccc21)Nc1ncc([N+](=O)[O-])s1`, 17.1 µM (≈ 6.25 µg/mL) was the least that counted as inhibitory (MIC). With `CC[C@@H](CO)NCCN[C@@H](CC)CO` [ETHAMBUTOL] the figure was 24.5 µM (≈ 5 µg/mL); with `O=C(Cn1c(=O)oc2cc(Cl)ccc21)Nc1nc2ccccc2s1`, 34.7 µM (≈ 12.5 µg/mL).

In turn, `CO[C@H]1/C=C/O[C@@]2(C)Oc3c(C)c(O)c4c(O)c(c(/C=N/N5CCN(C)CC5)c(O)c4c3C2=O)NC(=O)/C(C)=C\C=C\[C@H](C)[C@H](O)[C@@H](C)[C@@H](O)[C@@H](C)[C@H](OC(C)=O)[C@@H]1C` [RIFAMPIN] gave a minimal inhibitory concentration (MIC) of 30.4 µM (≈ 25 µg/mL). Take `NNC(=O)c1ccncc1` [ISONIAZID]: the minimal inhibitory concentration (MIC) came out at 45.6 µM (≈ 6.25 µg/mL). Regarding `O=C(Cn1c(=O)oc2cc([N+](=O)[O-])ccc21)Nc1nc2ccc([N+](=O)[O-])cc2s1`, the MIC worked out at 15 µM (≈ 6.25 µg/mL). This MIC lies about 3-fold lower than the previous one.

For the compound `O=C(Cn1c(=O)oc2ccccc21)Nc1nc2ccccc2s1`, the lowest concentration to inhibit growth (MIC) was 38.4 µM (≈ 12.5 µg/mL).

Consider `O=C(Cn1c(=O)oc2ccccc21)NCc1ccco1`, for which the MIC stood at 11.5 µM (≈ 3.12 µg/mL). This MIC is about 3.3-fold lower than that of the compound before. For the compound `O=C(Cn1c(=O)oc2cc(Cl)ccc21)Nc1ncc([N+](=O)[O-])s1`, inhibition of growth (MIC) required 17.6 µM (≈ 6.25 µg/mL).

For the compound `O=C(Cn1c(=O)oc2cc([N+](=O)[O-])ccc21)NCc1cccs1`, the MIC stood at 18.8 µM (≈ 6.25 µg/mL). Consider `O=C(Cn1c(=O)oc2ccccc21)NCc1cccs1`, for which inhibition of growth (MIC) required 21.7 µM (≈ 6.25 µg/mL). This MIC and that of the compound before are within 1.5-fold of each other.
